From ChEMBL document CHEMBL3352779, “Synthesis and biological evaluation of 4-aza-2,3-dihydropyridophenanthrolines as tubulin polymerization inhibitors” (Bioorg Med Chem Lett, 2014)
Active and inactive are the calls of the source. No cut-off for these calls is given here.

Key:
[1] = (§1) Antiproliferative activity against human MiaPaCa cells after 48 hrs by SRB assay; type: functional; conditions: MIA PaCa-2, 48 h
Procedure, shortened: (§2)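 Sulforhodamine B growth assay run on MIAPACA, MCF-7 and HeLa human cancer lines, with etoposide and podophyllotoxin as positive controls. Potency expressed as GI₅₀.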

MCF7 = assay: Antiproliferative activity against human MCF7 cells after 48 hrs by SRB assay; type: functional; procedure, shortened: as §2
HeLa [2] = assay: Antiproliferative activity against human HeLa cells after 48 hrs by SRB assay; type: functional; procedure, shortened: as §2
HeLa [3] = assay: Cell cycle arrest in human HeLa cells assessed as accumulation of cells at G2/M phase at 5 uM after 24 hrs by FACS analysis (Rvb =33.25 %); type: functional
Tubulin = Tubulin (Bos taurus, UniProt Q6B856+Q862L2+Q862F3); assay: Inhibition of bovine brain tubulin polymerization measured for 1 hr at 1 min intervals by fluorescence assay
HeLa [4] = assay: Mitotic arrest in human HeLa cells assessed as cell rounding at 5 uM after 24 hrs by immunohistochemistry; type: functional, cell-based
Procedure, shortened: (§3)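 HeLa cells exposed to 5 µM for 24 h, then fixed and stained with anti-tubulin antibody, with DAPI counterstain. Merged tubulin/DAPI fluorescence images examined for microtubule network and nuclear condensation.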

Tubulin (Homo sapiens) [5] = molecular target: T1, Tubulin (Homo sapiens) (UniProt P68371+Q9H4B7+P0DPH7+P68366+Q13509+Q71U36+P04350+Q3ZCM7+P07437+P68363+Q9BQE3+Q6PEY2+Q13885+Q9BVA1+Q9BUF5); assay: Inhibition of tubulin polymerization in human HeLa cells assessed as increase of tubulin soluble fraction at 5 uM after 24 hrs by immunoblot analysis; type: cell-based
Procedure, shortened: (§4)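 HeLa cells treated at 5 µM for 24 h, then permeabilized. Soluble and polymerized tubulin fractions collected separately and analysed by immunoblotting, with DMSO-treated cells as control.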

HeLa [6] = assay: Disruption of microtubule network in human HeLa cells at 5 uM after 24 hrs by immunohistochemistry; type: cell-based; procedure, shortened: as §3
Tubulin (Homo sapiens) [7] = molecular target: T1, Tubulin (Homo sapiens); assay: Induction of tubulin polymerization in human HeLa cells assessed as increase of tubulin polymerized fraction at 5 uM after 24 hrs by immunoblot analysis; type: cell-based; procedure, shortened: as §4
MiaPaCa = assay: as §1; type: functional; procedure, shortened: as §2

| SMILES | GI50 [1] | GI50 (MCF7; MCF7, 48 h) | GI50 (HeLa [2]) | further results |
| --- | --- | --- | --- | --- |
| Cc1cccc(C2C3=C(COC3=O)Nc3c2c2cccnc2c2ncccc32)c1O (stereo not given) | 500 nM | 10.3 µM | 200 nM |  |
| COc1ccc(C2C3=C(COC3=O)Nc3c2c2cccnc2c2ncccc32)cc1OC (stereo not given) | 5900 nM | 4.6 µM | 40 nM |  |
| COc1ccc(C2C3=C(COC3=O)Nc3c2c2cccnc2c2ncccc32)cc1F (stereo not given) | 1200 nM | 6.4 µM | 800 nM |  |
| O=C1OCC2=C1C(c1ccc(F)c(F)c1)c1c(c3cccnc3c3ncccc13)N2 (stereo not given) | 500 nM | < 0.01 µM | 30 nM | Activity (HeLa [3]): 76.44%; IC50 (Tubulin): 0.92 µM; Activity (HeLa [4]): Active; inhibition (Tubulin (Homo sapiens) [5]): Active; Activity (HeLa [6]): Active |
| COc1ccc(OC)c(C2C3=C(COC3=O)Nc3c2c2cccnc2c2ncccc32)c1 (stereo not given) | 100 nM | 8.4 µM | < 10 nM | Activity (HeLa [3]): 73.77%; IC50 (Tubulin): 2 µM |
| O=C1OCC2=C1C(c1ccc(C(F)(F)F)cc1)c1c(c3cccnc3c3ncccc13)N2 (stereo not given) | 700 nM | 0.06 µM | 2600 nM |  |
| COc1cc(C2C3=C(COC3=O)Nc3c2c2cccnc2c2ncccc32)cc(OC)c1OC (stereo not given) | 2800 nM | 1.7 µM | 100 nM |  |
| Cc1ccc(O)c(C2C3=C(COC3=O)Nc3c2c2cccnc2c2ncccc32)c1 (stereo not given) | 1900 nM |  | 600 nM | GI50 (MCF7): inactive |
| O=C1OCC2=C1C(c1cccc(Cl)c1)c1c(c3cccnc3c3ncccc13)N2 (stereo not given) | 13600 nM |  | inactive | GI50 (MCF7): inactive |
| CC(=O)O[C@H]1C(=O)[C@@]2(C)[C@H]([C@H](OC(=O)c3ccccc3)[C@]3(O)C[C@H](OC(=O)[C@H](O)[C@@H](NC(=O)c4ccccc4)c4ccccc4)C(C)=C1C3(C)C)[C@]1(OC(C)=O)CO[C@@H]1C[C@@H]2O |  |  |  | Activity (Tubulin (Homo sapiens) [7]): Active |
| COc1ccc(C2C3=C(COC3=O)Nc3c2c2cccnc2c2ncccc32)c(OC)c1OC (stereo not given) | 3700 nM | 8.2 µM | 160 nM |  |
| COc1cc([C@@H]2c3cc4c(cc3[C@H](O)[C@H]3COC(=O)[C@H]23)OCO4)cc(OC)c1OC [PODOFILOX] | 500 nM | 0.23 µM | 710 nM | inhibition (Tubulin (Homo sapiens) [5]): Active |
| COc1ccc(C2C3=C(COC3=O)Nc3c2c2cccnc2c2ncccc32)c(O)c1 (stereo not given) | 9800 nM | 9.7 µM | 7000 nM |  |
| COc1cc([C@@H]2c3cc4c(cc3[C@@H](O[C@@H]3O[C@@H]5CO[C@@H](C)O[C@H]5[C@H](O)[C@H]3O)[C@H]3COC(=O)[C@H]23)OCO4)cc(OC)c1O [ETOPOSIDE] | 1300 nM | 0.25 µM | 640 nM |  |
| O=C1OCC2=C1C(c1ccc(F)cc1)c1c(c3cccnc3c3ncccc13)N2 (stereo not given) |  |  | 150 nM | GI50 (MiaPaCa): inactive; GI50 (MCF7): inactive |
| COc1ccc(C2C3=C(COC3=O)Nc3c2c2cccnc2c2ncccc32)cc1 (stereo not given) | 3400 nM | 4.6 µM | 4200 nM |  |
| COc1cc(C2C3=C(COC3=O)Nc3c2c2cccnc2c2ncccc32)cc(OC)c1O (stereo not given) | 100 nM | 2.1 µM | 1700 nM |  |
| O=C1OCC2=C1C(c1cc(Br)ccc1O)c1c(c3cccnc3c3ncccc13)N2 (stereo not given) | 5400 nM | 9.2 µM | 1760 nM |  |
| O=C1OCC2=C1C(c1ccc(O)c(Br)c1)c1c(c3cccnc3c3ncccc13)N2 (stereo not given) | 2000 nM | 7.6 µM | < 10 nM |  |
| O=C1OCC2=C1C(c1ccc(O)c(Cl)c1)c1c(c3cccnc3c3ncccc13)N2 (stereo not given) | 900 nM | 7.7 µM | 300 nM |  |
| O=C1OCC2=C1C(c1cc(Cl)ccc1O)c1c(c3cccnc3c3ncccc13)N2 (stereo not given) |  |  | 300 nM | GI50 (MiaPaCa): inactive; GI50 (MCF7): inactive |
| COc1ccc(F)c(C2C3=C(COC3=O)Nc3c2c2cccnc2c2ncccc32)c1 (stereo not given) | 20 nM | 0.01 µM | < 10 nM | Activity (HeLa [3]): 82.04%; IC50 (Tubulin): 0.83 µM; Activity (HeLa [4]): Active; inhibition (Tubulin (Homo sapiens) [5]): Active; Activity (HeLa [6]): Active |
| O=C1OCC2=C1C(c1cc(F)c(F)c(F)c1)c1c(c3cccnc3c3ncccc13)N2 (stereo not given) |  |  | 2500 nM | GI50 (MiaPaCa): inactive; GI50 (MCF7): inactive |
